Laboratory results published in ChEMBL document CHEMBL1123409, “Analogues of platelet activating factor. 4. Some modifications of the phosphocholine moiety” (J Med Chem, 1986).

How the values were obtained:
[1] = organism: Oryctolagus cuniculus; assay: The maximum aggregation response observed at 6.8e-6 M concentration of the compound; type: functional
[2] = system: Rattus norvegicus; assay: Intravenous dose required to decrease mean arterial blood pressure (MABP) 50 mm Hg; type: functional
Outline: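 Spontaneously hypertensive rats, dosed intravenously. The dose that lowers mean arterial blood pressure by 50 mm Hg is read from the dose-response curve.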

[3] = The ratio of (MABP / Platelet EC 50) x 10^-8
[4] = organism: Oryctolagus cuniculus; assay: The maximum aggregation response observed at 1e-6 M concentration of the compound; type: functional
[5] = organism: Oryctolagus cuniculus; assay: The maximum aggregation response observed at 1e-5 M concentration of the compound; type: functional
[6] = organism: Oryctolagus cuniculus; assay: The maximum aggregation response observed at 1.8e-4 M concentration of the compound; type: functional
[7] = organism: Oryctolagus cuniculus; assay: The maximum aggregation response observed at 1.7e-4M concentration of the compound; type: functional
[8] = organism: Oryctolagus cuniculus; assay: Effective concentration required to produce 50% of maximum aggregation of platelets; type: functional, organism-based
Outline: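 Aggregation tested in rabbit platelet-rich plasma. In each experiment, a dose-response curve was built from six to eight doses spanning 10^-9 to 10^-4 M, with three to four replicates per dose level. EC50 is the molar concentration giving 50% of that analogue's own maximum aggregation response.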

[9] = organism: Oryctolagus cuniculus; assay: The maximum aggregation response observed at 1.6e-4 M concentration of the compound; type: functional
[10] = organism: Oryctolagus cuniculus; assay: The maximum aggregation response observed at 5e-5 M concentration of the compound; type: functional
[11] = The ratio of (MABP / Platelet EC 50) x 100; type: functional
[12] = organism: Oryctolagus cuniculus; assay: The maximum aggregation response observed at 1.7e-4 M concentration of the compound; type: functional
[13] = organism: Oryctolagus cuniculus; assay: The maximum aggregation response observed at 1.48e-5 M concentration of the compound; type: functional

Compound | Dose [2] [µg/kg] | Ratio [3] | other results
CCCCCCCCCCCCCCCCOCC(COP(=O)([O-])OCC[N+](C)(C)C)OC(C)=O (stereo not given) [PLATELET ACTIVATING FACTOR] | 1.25 | 0.47 | Max aggregation response [1]: 71
CCCCCCCCCCCCCCCCOCC(COP(=O)([O-])OCC(C)[N+](C)(C)C)OC(C)=O (stereo not given) | 0.15 | 0.47 | Max aggregation response [4]: 66
CCCCCCCCCCCCCCCCCCOCC(COP(=O)([O-])OCCCC[N+](C)(C)C)OC(C)=O (stereo not given) | 15.85 | 0.36 | Max aggregation response [5]: 71
CCCCCCCCCCCCCCCCOCC(COP(=O)([O-])OCCCC[N+](C)(C)C)OC(C)=O (stereo not given) | 4.84 | 0.65 | Max aggregation response [6]: 68
CCCCCCCCCCCCCCCCOCC(COP(=O)([O-])OCCCCCCCC[N+](C)(C)C)OC(C)=O (stereo not given) | >4000 |  | Max aggregation response [7]: 41; EC50 [8]: 37 µM
CCCCCCCCCCCCCCCCOCC(COP(=O)([O-])OCCC[N+](C)(C)C)OC(C)=O (stereo not given) | 1.43 | 0.57 | Max aggregation response [4]: 65
CCCCCCCCCCCCCCCCOCC(COP(=O)([O-])OCCCCCCCCCC[N+](C)(C)C)OC(C)=O (stereo not given) | >4000 |  | Max aggregation response [9]: 18; EC50 [8]: 59 µM
CCCCCCCCCCCCCCCCOCC(COP(=O)([O-])Oc1cccc(C[N+](C)(C)C)c1)OC(C)=O (stereo not given) | 1.36 | 0.23 | Max aggregation response [10]: 64
CCCCCCCCCCCCCCCCCCOCC(COP(=O)([O-])CC[N+](C)(C)C)OC(C)=O (stereo not given) | 76.54 | 3.83 | Max aggregation response [5]: 82
CCCCCCCCCCCCCCCCOCC(COP(=O)([O-])OCC(c1ccccc1)[N+](C)(C)C)OC(C)=O (stereo not given) | 3.93 |  | Max aggregation response [10]: 69; Ratio [11]: 0.06
CCCCCCCCCCCCCCCCOCC(COP(=O)([O-])OC(C)C[N+](C)(C)C)OC(C)=O (stereo not given) | 1.16 | 0.28 | Max aggregation response [5]: 74
CCCCCCCCCCCCCCCCOCC(COP(=O)([O-])OCCCCCC[N+](C)(C)C)OC(C)=O (stereo not given) | 164.9 | 0.06 | Max aggregation response [12]: 35; EC50 [8]: 27 µM
CCCCCCCCCCCCCCCCCCOCC(COP(=O)([O-])OCC[N+](C)(C)C)OC(C)=O (stereo not given) | 3.17 | 1.34 | Max aggregation response [13]: 75
